Bioassay records (PubChem)
The list is not random: actives were taken first. Their share in the collection is about 1.7%.
Scp-1 inhibitor – Scp-1 (human) phosphatase inhibition; Q9GZU7; Recombinant Scp1, phosphopeptide, malachite green phosphate absorbance; inhibition, % at 20 µM; 0.88% of 340,000 active;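 active means inhibition above about 50% at 20 µM, limit read from the data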;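 further: plate controls were DMSO wells with enzyme for no effect and wells lacking enzyme for full effect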
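Assay system: SCP-1 catalytic fragment, aa 76-261 | Buffer or medium: Tris acetate buffer pH 5.5 with MgCl2 and Tween-20 | Compound: One concentration, 20 µM, with 1.0% DMSO | Also added: Phospho 17-mer peptide substrate | Signal: Absorbance at 630 nm | Incubation: 45 min enzyme reaction at room temperature | Measure: % inhibition of SCP-1 phosphate liberation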
LMPTP inh – blocks human LMPTP phosphatase. recombinant LMPTP-A, OMFP fluorogenic substrate, fluorescence intensity. inhibition, % at 20 µM. P24666. 0.22% of 360,000 active;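 active means compounds that cut the enzyme signal by at least half of the control window in the single-dose screen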;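 further: plate controls were DMSO wells with enzyme plus substrate for no effect and substrate without enzyme for full effect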
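Assay system: LMPTP-A enzyme. Input: 0.625 nM LMPTP-A final. Probe or stimulus: 400 µM OMFP. Compound dosing: single 20 µM dose. Schedule: 50 min dark incubation at room temperature. Detection: fluorescence intensity of OMFP turnover product. Read-out: percent inhibition versus substrate-only and uninhibited controls. Benchmarks: no-enzyme low control, uninhibited high control.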
STEP inh – inhibitors of human striatal-enriched phosphatase STEP | P54829 | recombinant STEP, OMFP fluorogenic substrate, fluorescence | inhibition, % at 20 µM | 0.25% of 360,000 active | AID 588621;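 active means inhibition at 20 µM, scaled per plate between control wells, above about 37%, limit read from the data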;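 further: 0% = DMSO with enzyme and substrate and 100% = substrate only without enzyme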
Target sequence (P54829 whole entry, looked up): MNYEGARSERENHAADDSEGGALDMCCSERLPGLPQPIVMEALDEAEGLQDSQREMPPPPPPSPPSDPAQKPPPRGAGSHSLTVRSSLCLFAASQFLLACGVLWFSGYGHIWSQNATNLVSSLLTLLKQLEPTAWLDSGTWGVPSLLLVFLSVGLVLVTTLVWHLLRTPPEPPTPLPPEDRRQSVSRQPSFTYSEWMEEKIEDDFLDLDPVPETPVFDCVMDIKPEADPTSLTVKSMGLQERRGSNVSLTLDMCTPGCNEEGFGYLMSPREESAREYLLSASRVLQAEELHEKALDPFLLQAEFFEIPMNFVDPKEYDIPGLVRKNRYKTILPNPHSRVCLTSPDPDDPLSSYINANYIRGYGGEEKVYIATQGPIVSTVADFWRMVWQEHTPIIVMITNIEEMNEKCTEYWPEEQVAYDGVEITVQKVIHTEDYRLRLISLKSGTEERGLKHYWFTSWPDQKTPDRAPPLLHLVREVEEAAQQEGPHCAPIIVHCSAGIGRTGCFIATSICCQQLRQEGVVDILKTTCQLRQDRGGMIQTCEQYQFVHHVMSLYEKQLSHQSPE
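medium = Bis-Tris buffer pH 6.0, 2.5 mM DTT, 0.005% Tween 20 | test system = STEP (striatal-enriched tyrosine phosphatase) enzyme, cell-free | measure = normalized % inhibition | compound dosing = 20 µM, 1% DMSO | also added = 25 µM OMFP | schedule = reaction 20 min, ambient temperature | measured by = fluorescence read at 480 nm ex / 540 nm em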
DNMT1 inh – inhibitors of human DNMT1; P26358; DNMT1 molecular beacon, Hinp1I cleavage, fluorescence; inhibition (reported as % activation of signal), % at 10 µM; 0.83% of 360,000 active; AID 588458; in the data active means inhibition above about 50%
SUMO1-SIM PPI – alters human SUMO1 binding to SIM partners; 0.33% of 360,000 active; inhibition, % at 20 µM; SUMO1 binding to a labelled peptide, TR-FRET, 1 h; P63165; in the data active means inhibition above about 37%
Target sequence (P63165 whole entry, looked up): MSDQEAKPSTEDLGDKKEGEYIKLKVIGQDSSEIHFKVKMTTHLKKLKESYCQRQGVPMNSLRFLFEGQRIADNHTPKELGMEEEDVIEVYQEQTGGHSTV
Scp1 confirm – confirmation of human Scp-1 phosphatase inhibitors. shares compounds with Scp-1 inhibitor. inhibition, % at 20 µM. recombinant SCP-1 catalytic domain, phosphate release, malachite green absorbance. 61% of 2,500 active;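 further: plate controls were DMSO with enzyme for no effect and buffer wells lacking enzyme for full effect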
Scp-1 MG ctr – interferes with malachite green readout, flagging false Scp-1 hits | 2,500 tested, under 10 active | shares compounds with Scp-1 inhibitor | Colorimetric interference counterscreen, malachite green absorbance 630 nm | apparent inhibition (interference), % at 20 µM;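 further: compounds added after enzyme reaction finished so only phosphate colour detection is probed; plate controls were DMSO wells with completed Scp-1 reaction for no effect and substrate wells lacking enzyme for full effect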
Scp1 DSF – binds human Scp-1, shifting its melting temperature | shares compounds with Scp-1 inhibitor | Recombinant SCP1, Sypro Orange thermal shift Tm | thermal shift relative to vanadate control, % at 40 µM | 25% of 1,500 active;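 active means substances whose mean melting-temperature shift, as a percentage of the reference inhibitor's shift, reaches about 5.3%, limit read from the data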;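 further: 0% = Tm of DMSO wells and 100% = Tm with sodium orthovanadate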
* marks the source's active call; other numbers are inactive results; x = no result shown.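 How the source made its calls, unless noted: active means inhibition of at least 30% at 20 µM; inactive means the rest.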

SMILES	Scp-1 inhibitor	LMPTP inh	STEP inh	DNMT1 inh	SUMO1-SIM PPI	Scp1 confirm	Scp-1 MG ctr	Scp1 DSF
CC(=O)Nc1nc(Cn2nnc(-c3ccc4c(c3)OCO4)n2)nc(N(C)C)n1	-2	0	1	3	3	x	x	x
O=C1NC[C@@H](CCCCN2C[C@H](Cc3ccc(O)cc3)N(CC3CCCCC3)C(=O)C2=O)N(Cc2ccccc2)C1=O	x	0	x	x	0	x	x	x
O=C(CCCCCn1c(SCc2ccncc2)nc2ccccc2c1=O)NCc1ccco1	56*	22	2	19	10	32*	-10	-13
Nc1ncc2c(n1)CC(c1ccco1)CC2=O (stereo unspecified)	0	60*	-1	2	7	x	x	x
O=C1C=CC(=Nc2cccc3c2C(=O)c2ccccc2-3)O1	61*	13	1	42	-15	-20	-22	x
Cc1c(Cl)cccc1-c1ccc(/C=N/n2cnnc2)o1	-1	1	1	4	-17	x	x	x
CC1CCc2c(sc(NC(=O)c3ccc(Cn4cc([N+](=O)[O-])cn4)o3)c2C#N)C1 (stereo unspecified)	71*	5	2	42	5	61*	-22	6.4*
CC[C@]1(C(=O)OC)[C@H]2C(=O)N(Cc3ccccc3)C(=O)[C@H]2[C@H]2CN=C(SCC3CC3)N21	54*	-2	1	3	2	-2	-19	x
COc1ccc(C(=O)c2[nH]c(N)c(C(=O)NCCc3c[nH]c4ccccc34)c2-c2ccc(OC)c(OC)c2)cc1	x	1	x	x	-8	x	x	x
CCOC(=O)c1ccccc1NC(=O)C=C(C)C	-1	1	4	6	-3	x	x	x
Cc1ccc(CCCOC(=O)C[N+]2(C)CCOCC2)cc1	38	0	-4	2	2	x	x	x
CCn1c(=O)cc(OCC(=O)NCc2ccco2)c2ccccc21	57*	-2	2	19	-1	30	-5	x
COc1ccccc1-c1oc2ccccc2c1C#CC1(O)CCCCC1	89*	1	-1	-5	0	8	-20	x
C[C@@H]1CN([C@H](C)CO)C(=O)c2cc(NC(=O)c3ccncc3)ccc2O[C@@H]1CN(C)C(=O)Nc1ccccc1	94*	-2	-1	6	-4	61*	-14	-10
Nn1c(CSc2nc3ccccc3o2)nnc1CSc1nc2ccccc2o1	0	2	1	2	1	x	x	x
O=C(O)/C(=C\c1cccc([N+](=O)[O-])c1)c1ccc(S(=O)(=O)N2CCCCC2)s1	52*	4	2	23	-12	73*	-5	20*
CC(Nc1ccc(F)cc1)=[N+](C)CCNS(=O)(=O)c1ccc(Cl)cc1	103*	-1	-1	2	1	89*	-11	-29
Cc1cc(C)c(OCC(O)CN2CCN(c3ccccn3)CC2)c(C)c1 (stereo unspecified)	-4	-2	-2	-1	5	x	x	x
CC1(Oc2ccc3ccccc3c2)CCN(Cc2cccn2-c2nccs2)C1 (stereo unspecified)	x	0	-2	3	-3	x	x	x
CC(=O)O[C@@H](C[C@@H](C)C1=C2C[C@H](O)C3[C@@]4(C)CCC(=O)C(C)(C)C4CC[C@]3(C)[C@@]2(C)CC1)[C@H]1OC1(C)C (stereo partly specified)	-17	2	-2	-18	8	x	x	x
O=c1oc2c(-c3ccc([N+](=O)[O-])cc3)cc(O)cc2s1	103*	46	20	11	67*	66*	-23	10*
O=C(O)c1cc(-c2ccc(/C=C3\NC(=O)N(c4ccccc4)C3=O)o2)ccc1Cl	73*	-1	40*	57*	9	55*	-8	9.1*
CCN1C(=NCc2cc(OC)c(OC)c(OC)c2)N[C@@H](c2ccccc2)C(C(=O)OC)=C1C	54*	0	0	5	3	-13	-13	x
O=C(c1ccc(Br)c(S(=O)(=O)N2CCOCC2)c1)N1CCN(C/C=C/c2ccccc2)CC1	-5	0	4	-1	1	x	x	x
COc1cc2cnc(-c3ccccc3)c(-c3cc(OC)c(OC)c(OC)c3)c2cc1OC	61*	0	-1	3	2	37*	0	-8
SMILES	Scp-1 inhibitor	LMPTP inh	STEP inh	DNMT1 inh	SUMO1-SIM PPI	Scp1 confirm	Scp-1 MG ctr	Scp1 DSF
CC[N+]1(CC)CC2CCC(C)(C1)C2(C)C (stereo unspecified)	53*	-1	-4	0	3	88*	-18	-6
O=C(N/N=C/c1cccc(OC2CSC2)c1)c1ccccc1O	96*	42	21	-2	1	59*	-16	-9
O=C(O)c1cccc(S(=O)(=O)NCc2cccs2)c1	-7	-1	0	7	27	x	x	x
O=C(Cc1ccccc1)N/N=C/c1ccc(OC(=O)/C=C\c2ccco2)cc1	-1	0	0	-1	0	x	x	x
Cn1c(N)c(C(=O)COC(=O)/C=C/c2ccccc2F)c(=O)n(C)c1=O	-15	1	-4	-4	-11	x	x	x
Cc1cccc(-n2ncc3c(=O)[nH]c(SCC(=O)NCCC4=CCCCC4)nc32)c1	-1	-1	0	13	5	x	x	x
Cc1nn(-c2ccccc2)c(C)c1/C=N/NC(=O)c1cc(-c2ccc(Cl)s2)[nH]n1	-2	3	-2	-8	3	x	x	x
COc1cc(/C=C2\C(=N)N3N=C(S(C)(=O)=O)SC3=NC2=O)ccc1OS(=O)(=O)c1ccc(C)cc1	69*	1	3	-1	14	75*	-16	12*
Cc1ccc(-c2csc(NCCn3c(C(F)(F)F)nc4ccccc43)n2)cc1	59*	1	2	5	2	-23	-19	x
CCN(CC)S(=O)(=O)c1ccc(C(=O)OCn2c(SC)nnc(C)c2=O)cc1	-10	0	-3	4	4	x	x	x
CCCc1ccc(C(=O)NC(=O)c2ccccc2O)cc1	67*	37	48*	-2	2	89*	-15	-9
